Results reported in PubChem BioAssay.
Active and inactive are the calls of the source.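 How the source made its calls, unless noted: active means a full or partial loss of lipid-probe fluorescence in the fish gall bladder, intestine or both, judged by eye; inactive means no fluorescence loss, or compound toxic to the fish.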

Columns and labels:
[1] = inhibitors of TNFa-induced NFkB p65 translocation, primary screen, imaging, HUVEC, MLSMR starter and 10KST1 sets (AID 438;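 active means inhibition above 20% together with a positive visual image hit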;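 further: compound added about 3h40 before a 20 min TNFalpha stimulation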;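 on inhibition: signal is the nuclear over cytoplasmic p65 intensity ratio per well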); details: HUVEC TNFa-induced p65 nuclear translocation; cell count: measured here: nuclei count (cytotoxicity indicator), at 2.08 µM; inhibition: at 2 µM, stronger effect = higher value, 0% TNFa-plus-vehicle, 100% no-TNFa wells
[2] = endothelial E-selectin expression blockers – imaging, HUVEC, immunofluorescence, MLSMR starter and 10KST1 sets, primary screen (AID 487;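 active means visually confirmed hit in the image check and inhibition above 20%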;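 on inhibition: signal is fraction of cell area covered by stained E-selectin grains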;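 on nuclei count: 100% = median nuclei count of all wells on the same plate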); details: HUVEC TNFalpha-induced E-selectin immunofluorescence imaging, at 2 µM; inhibition: stronger effect = higher value; nuclei count: measured here: cell number, toxicity
[3] = Primary imaging screen for DUSP6 inhibitors that restore phospho-Erk in transfected HeLa cells, chemical complementation (AID 609;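 active means compounds giving at least 50% inhibition in the cell-based MKP-3 phosphatase rescue imaging test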;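 on inhibition: phospho-Erk level distribution per well compared with pooled transfected vehicle control wells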); details: HeLa MKP-3 transfected, phospho-Erk imaging KS statistic, at 10 µM, cells stimulated with TPA for 15 min
[4] = target: Dual specificity protein phosphatase 6 (Homo sapiens) (UniProt Q16828); assay: as above; details: HeLa MKP-3 transfected, phospho-Erk imaging KS statistic; at 10 µM; stronger effect = higher value; cells stimulated with TPA for 15 min
[5] = target: Voltage-gated potassium channel subunit beta-2 (Rattus norvegicus) (UniProt P62483); assay: inhibitors of rat Kvbeta2 reductase activity – biochemical, NADPH fluorescence, primary screen (AID 622;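 active means fluorescence slope higher than the sample average by over 3 SD, cut at about -0.22 in these data, passing the limit was not always enough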;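 further: slope of raw intensity against log time taken from 70 to 1610 s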); details: recombinant KvBeta, 4-cyanobenzaldehyde reduction, at 10 µM, stronger effect = higher value
[6] = target: Voltage-gated potassium channel subunit beta-2 (Rattus norvegicus) (UniProt P62483); assay: enhancers of rat Kvbeta2 NADPH turnover – biochemical, NADPH fluorescence, primary screen (AID 623;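 active means NADPH fluorescence slope more negative than the mean of all samples by about 3 SD, 99.7% confidence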;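 further: fluorescence intensity change per second fitted from 20 to 320 s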); details: Recombinant KvBeta, NADPH fluorescence decrease slope, 10 min; at 10 µM; stronger effect = lower value
[7] = target: Muscarinic acetylcholine receptor M4 (Homo sapiens) (UniProt P08173); assay: M4-linked GIRK flux change, two-sided – cell-based, HEK293 M4/GIRK, thallium flux, BTC-AM, M4 allosteric agonist project, primary screen (AID 625;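 active means fluorescence slope after compound addition differing from the mean of all tested samples at 99.7% confidence, mostly higher but some lower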;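 further: thallium influx through GIRK channels coupled to M4 in HEK293 cells with BTC-AM dye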); details: at 10 µM, actives lie on both sides
Outline: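 Assay system: HEK293 cells with M4 receptor and GIRK channels / Controls: carbachol and DMSO controls / Schedule: 1 h dye loading, 2 min kinetic read / Technique: kinetic fluorescence with BTC-AM dye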

[8] = inhibitors of larval lipid processing in zebrafish, primary screen, whole organism, PED6 fluorescence, gall bladder and intestine (AID 686); details: Zebrafish larvae PED6 lipid processing, fluorescence scoring; screened at 20 µM (by protocol);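 further: larvae 5 to 7 days old with five fish per well; signal comes from phospholipase A2 cleavage of quenched PED6 carried via bile; overnight exposure to compound and PED6 before scoring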
Outline: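 Doses: 20 µM single dose. Test system: live zebrafish larvae aged 5-7 days, whole organism. Quantity: five larvae per well. Measured by: By-eye fluorescence microscopy. Reagent: ingested quenched lipid PED6 at 100 nM. Read-out: visual per-well fluorescence inhibition score. Times: overnight exposure of larvae to compound plus PED6.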

[9] = loss of swimming-algae plug formation – whole organism, Chlamydomonas reinhardtii, WT vs cilia-less mutant, absorbance, 96-well, primary screen (AID 463189;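 active means inhibition at or above 50% relative to wild type and mutant plate controls; inactive means inhibition below 50%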;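 further: 0% = wild type cc124 cells in DMSO and 100% = ciliumless bld1 mutant cells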); details: Chlamydomonas reinhardtii gravitaxis, OD600 absorbance, 2 days; at 10 µM; stronger effect = higher value
[10] = measured here: cell density z-score
[11] = measured here: nuclear c-Myc green intensity z-score
[12] = measured here: nuclear pErk red intensity z-score, stronger effect = higher value

Voltage-gated potassium channel subunit beta-2 (Rattus norvegicus), sequence (P62483 whole entry, looked up): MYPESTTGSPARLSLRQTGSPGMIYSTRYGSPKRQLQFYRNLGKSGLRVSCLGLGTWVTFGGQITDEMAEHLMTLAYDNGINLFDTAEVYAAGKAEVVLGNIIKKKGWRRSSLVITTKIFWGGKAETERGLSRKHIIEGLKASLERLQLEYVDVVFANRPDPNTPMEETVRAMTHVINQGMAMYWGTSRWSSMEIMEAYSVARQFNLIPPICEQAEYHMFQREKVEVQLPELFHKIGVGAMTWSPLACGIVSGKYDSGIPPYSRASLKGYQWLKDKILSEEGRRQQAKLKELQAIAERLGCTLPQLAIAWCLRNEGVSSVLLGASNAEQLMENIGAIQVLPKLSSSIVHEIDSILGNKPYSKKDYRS
Muscarinic acetylcholine receptor M4 (Homo sapiens), sequence (P08173 whole entry, looked up): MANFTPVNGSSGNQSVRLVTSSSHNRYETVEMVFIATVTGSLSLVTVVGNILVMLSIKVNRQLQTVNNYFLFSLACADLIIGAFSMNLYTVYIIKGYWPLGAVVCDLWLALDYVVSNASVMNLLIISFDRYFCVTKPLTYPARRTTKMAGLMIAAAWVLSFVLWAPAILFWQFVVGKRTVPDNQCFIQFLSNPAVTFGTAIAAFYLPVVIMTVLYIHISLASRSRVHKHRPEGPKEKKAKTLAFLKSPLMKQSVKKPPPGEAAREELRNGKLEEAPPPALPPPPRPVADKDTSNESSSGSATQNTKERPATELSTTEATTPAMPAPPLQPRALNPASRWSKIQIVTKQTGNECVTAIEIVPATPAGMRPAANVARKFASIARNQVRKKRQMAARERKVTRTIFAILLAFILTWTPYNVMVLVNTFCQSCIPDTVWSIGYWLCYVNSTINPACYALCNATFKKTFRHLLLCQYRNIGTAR
Dual specificity protein phosphatase 6 (Homo sapiens), sequence (Q16828 whole entry, looked up): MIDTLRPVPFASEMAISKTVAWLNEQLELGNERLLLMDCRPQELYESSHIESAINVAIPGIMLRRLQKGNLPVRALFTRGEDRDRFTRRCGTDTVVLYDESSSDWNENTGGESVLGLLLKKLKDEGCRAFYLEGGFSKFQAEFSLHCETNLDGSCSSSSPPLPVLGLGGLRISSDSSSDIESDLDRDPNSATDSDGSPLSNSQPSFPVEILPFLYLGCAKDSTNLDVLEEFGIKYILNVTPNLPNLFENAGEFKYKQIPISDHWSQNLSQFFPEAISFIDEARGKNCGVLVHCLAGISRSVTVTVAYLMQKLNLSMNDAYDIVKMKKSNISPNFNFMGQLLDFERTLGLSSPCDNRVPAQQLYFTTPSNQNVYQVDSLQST

SMILES | cell count [1] | inhibition [1] | inhibition [2] | nuclei count [2] [%] | z-score [3, 10] | z-score [3, 11] | z-score [3, 12] | inhibition [4] | fluorescence slope [5] | NADPH fluorescence slope [6] | fluorescence slope [7] | outcome [8] | inhibition [9]
COC(=O)C(NC(=O)c1ccc(F)cc1)(Nc1nc(C)cs1)C(F)(F)F (stereo unspecified) | 695 | -6.3% (inactive) | -18.4% (inactive) | 151 | -0.266 | -0.66 | 0.98 | -3.95% (inactive) | -0.444 (inactive) | -4.6e-05 (inactive) | 0.00339 (inactive) | inactive | 7.8% (inactive)
COc1cccc(C=NCCNC(=O)c2nonc2N)c1O | 517 | -4% (inactive) | 62.5% (inactive) | 169 | -0.652 | 2.61 | -0.971 | 7.93% (inactive) | -0.413 (inactive) | -3.4e-05 (inactive) | 0.00584 (inactive) | inactive | -4.89% (inactive)
CCCc1cc(NCCN2CCOCC2)n2c(nc3ccccc32)c1C#N | 472 | 0.5% (inactive) | -144% (inactive) | 105 | -1.9 | 2.65 | 0.164 | 1.98% (inactive) | -0.324 (inactive) | 7.2e-06 (inactive) | 0.00729 (inactive) | inactive | -18.9% (inactive)
Cn1c(=O)[nH]c(=O)c2c1nc(Br)n2CCSc1nnnn1-c1ccccc1 | 639 | 0.9% (inactive) | -40.4% (inactive) | 177 | -0.541 | -0.392 | 1.24 | 3.42% (inactive) | -0.384 (inactive) | -4e-05 (inactive) | 0.00586 (inactive) | inactive | 27.6% (inactive)
COc1cc(C2C(C(C)=O)=C(O)C(=O)N2c2ccc(Br)cn2)ccc1O (stereo unspecified) | 406 | -8.5% (inactive) | -148% (inactive) | 180 | -0.216 | -0.848 | 0.128 | -2.59% (inactive) | -0.446 (inactive) | -0.000114 (inactive) | 0.00394 (inactive) | inactive | 23.7% (inactive)
CC(Sc1ccc2ccccc2n1)C(=O)O (stereo unspecified) | 709 | -5.5% (inactive) | 23% (inactive) | 185 | 0.12 | 0.234 | -0.321 | 7.21% (inactive) | -0.478 (inactive) | -9e-05 (inactive) | 0.00615 (inactive) | inactive | -8.1% (inactive)
CN(C)CCCn1c(NC(=O)C2CCCCC2)nc2ccccc21 | 672 | 9.7% (inactive) | -32.4% (inactive) | 112 | 0.036 | -0.199 | -1.54 | -3.95% (inactive) | -0.437 (inactive) | -3.5e-05 (inactive) | 0.00538 (inactive) | inactive | -0.148% (inactive)
C=CCOc1nc2c(c(=O)n(Cc3ccc(Cl)cc3)c(=O)n2C)n1C | 534 | -5.1% (inactive) | 22.1% (inactive) | 170 | -0.487 | 1.21 | 0.796 | -9.91% (inactive) | -0.414 (inactive) | -5.4e-05 (inactive) | 0.00453 (inactive) | inactive | -3.62% (inactive)
CCCCSc1nc(N)c(C#N)c(-c2cccs2)c1C#N | 652 | -3.4% (inactive) | -1.9% (inactive) | 141 | 1.43 | 0.907 | -0.946 | -4.7% (inactive) | -0.432 (inactive) | -1.7e-05 (inactive) | 0.00886 (inactive) | inactive | -8.35% (inactive)
Cc1cc(C)n(CC2CC(=O)N(c3ccc(C)c(Cl)c3)C2=O)n1 (stereo unspecified) | 597 | -3.7% (inactive) | 19% (inactive) | 93.4 | 1.31 | -0.417 | 0.186 | 12.8% (inactive) | -0.517 (inactive) | -2.4e-05 (inactive) | 0.00527 (inactive) | inactive | -14.7% (inactive)
O=S(=O)(c1cccc2nsnc12)N1CCN(C/C=C/c2ccccc2)CC1 | 680 | 3.2% (inactive) | 16.6% (inactive) | 117 | -0.555 | -0.43 | 0.591 | 1.9e-07% (inactive) | -0.527 (inactive) | -5.7e-05 (inactive) | 0.00411 (inactive) | inactive | 45.8% (inactive)
CCCCOC(=O)c1[nH]c(C)c(C(=O)OC)c1C | 604 | -7.5% (inactive) | 50.3% (inactive) | 98.7 | 0.82 | -1.07 | -0.474 | 37% (inactive) | -0.481 (inactive) | -1.9e-05 (inactive) | 0.00588 (inactive) | inactive | 90.5% (active)
CCNC(=O)c1cc2c(=O)n3cccc(C)c3nc2n(CCc2ccccc2)c1=N | 643 | 8.2% (inactive) | -7.9% (inactive) | 106 | -0.692 | 0.0237 | -0.676 | 14.7% (inactive) | -0.0428 (inactive) | -1.8e-05 (inactive) | 0.00034 (inactive) | active; no signal in intestine only | 70.9% (active)
CCC(=O)Nc1nc2ccccc2n1CCN(C)C | 551 | 4.1% (inactive) | -371% (inactive) | 131 | 0.711 | 0.524 | -0.675 | -1.98% (inactive) | -0.436 (inactive) | -1.7e-05 (inactive) | 0.00568 (inactive) | inactive | -5.07% (inactive)
COc1ccc(-n2ncc3c(NCCCn4ccnc4)ncnc32)cc1 | 614 | -4% (inactive) | 0.9% (inactive) | 170 | -0.682 | 1.35 | -0.266 | 3.42% (inactive) | -0.394 (inactive) | -5.9e-06 (inactive) | 0.00474 (inactive) | inactive | 1.19% (inactive)
COc1ccc(CN(C)CCc2ccccn2)c(OC)c1OC | 494 | -4.5% (inactive) | -90.8% (inactive) | 151 | -1.25 | -0.772 | 0.512 | -3.95% (inactive) | -0.419 (inactive) | -3.4e-05 (inactive) | 0.00521 (inactive) | inactive | 18.3% (inactive)
O=c1c2sc3nc(N4CCOCC4)c4c(c3c2ncn1Cc1ccco1)CCCC4 | 502 | 2.3% (inactive) | -62.8% (inactive) | 143 | -0.769 | -0.213 | 0.589 | 21.8% (inactive) | -0.369 (inactive) | -1.9e-05 (inactive) | 0.00575 (inactive) | inactive | 30% (inactive)
O=C(NCc1ccco1)c1ccc(=O)[nH]n1 | 578 | 3.8% (inactive) | -71.8% (inactive) | 91.1 | 0.426 | -0.894 | -1.39 | 28.1% (inactive) | -0.539 (inactive) | -4.2e-05 (inactive) | 0.00665 (inactive) | inactive | 29.4% (inactive)
COC(=O)C(NC(=O)c1ccco1)(Nc1ccc(Br)cn1)C(F)(F)F (stereo unspecified) | 717 | -8.8% (inactive) | 13.2% (inactive) | 147 | -0.772 | -0.373 | 1.11 | -5.81% (inactive) | -0.457 (inactive) | -6.6e-05 (inactive) | 0.00446 (inactive) | inactive | 4.54% (inactive)
O=C(C1=C(O)C(=O)N(CCCN2CCOCC2)C1c1ccccn1)c1cc2ccccc2o1 (stereo unspecified) | 558 | -4.5% (inactive) | 55.2% (inactive) | 95.5 | 0.823 | 0.459 | -0.11 | 12.7% (inactive) | -0.441 (inactive) | -0.000374 (active) | 0.0054 (inactive) | inactive | 23.5% (inactive)
Cc1cc(=O)oc2c(CN3CCC(C)CC3)c(O)c(Cl)cc12 | 654 | -6.9% (inactive) | -12% (inactive) | 171 | 0.311 | 0.013 | 0.217 | 1.12% (inactive) | -0.0249 (inactive) | 4.3e-06 (inactive) | 0.00736 (inactive) | inactive | -2.21% (inactive)
C=CCOc1ccc(/C(O)=C2\C(=O)C(=O)N(CCN(C)C)C2c2cccs2)cc1 (stereo unspecified) | 642 | 2.8% (inactive) | -0.3% (inactive) | 181 | 0.295 | 1.17 | 0.318 | 12.8% (inactive) | -0.469 (inactive) | -6.6e-05 (inactive) | 0.00599 (inactive) | inactive | 10.2% (inactive)
O=C1C2ON(c3ccccc3)C(c3cccnc3)C2C(=O)N1Cc1ccccc1 (stereo unspecified) | 620 | -11% (inactive) | -48.8% (inactive) | 177 | 0.802 | 0.656 | -1.11 | 2.71% (inactive) | -0.512 (inactive) | -5.7e-05 (inactive) | 0.00545 (inactive) | inactive | -1.68% (inactive)
CCCSc1nc(O)c(C2OC(=O)c3c2ccc(OC)c3OC)c(=O)n1C (stereo unspecified) | 560 | -1.3% (inactive) | 29.6% (inactive) | 143 | 0.566 | -0.178 | 0.157 | 7.93% (inactive) | -0.415 (inactive) | -3.7e-05 (inactive) | 0.00648 (inactive) | inactive | 12.4% (inactive)
c1ccc2c(c1)CCN(c1ncnc3c1[nH]c1ccccc13)C2 | 585 | -19.2% (inactive) | -59.1% (inactive) | 172 | 0.335 | -1.2 | 1.56 | -4.59% (inactive) | -0.388 (inactive) | -1.5e-05 (inactive) | 0.00488 (inactive) | inactive | 42.6% (inactive)
CCn1c(SCC(=O)NC2CCCCC2C)nnc1-c1ccc(OC)cc1 (stereo unspecified) | 430 | -4.4% (inactive) | -37.9% (inactive) | 149 | -0.0183 | 0.142 | 0.845 | 7.73% (inactive) | -0.45 (inactive) | -0.000123 (inactive) | 0.00502 (inactive) | inactive | -4.06% (inactive)
CC(C)c1nc2n[nH]c(N)c2c2c1CCCC2 | 576 | 2.1% (inactive) | -38.2% (inactive) | 148 | -0.386 | 1.02 | -1.27 | 7.21% (inactive) | -0.465 (inactive) | -8.5e-05 (inactive) | 0.00509 (inactive) | inactive | -2.96% (inactive)
